This is a sample that favours compounds with a hit; in the whole collection about 1.8% have one here.
DAGLB inhibitor = diacylglycerol lipase beta (human) inhibition. AID 504411. inhibition, % at 5.17 µM. 0.059% of 340,000 active. HEK293T DAGLB membrane lysate, EnzChek fluorogenic substrate; in the data active = inhibition above about 34%
Target sequence (Q8NCG7 whole entry, looked up): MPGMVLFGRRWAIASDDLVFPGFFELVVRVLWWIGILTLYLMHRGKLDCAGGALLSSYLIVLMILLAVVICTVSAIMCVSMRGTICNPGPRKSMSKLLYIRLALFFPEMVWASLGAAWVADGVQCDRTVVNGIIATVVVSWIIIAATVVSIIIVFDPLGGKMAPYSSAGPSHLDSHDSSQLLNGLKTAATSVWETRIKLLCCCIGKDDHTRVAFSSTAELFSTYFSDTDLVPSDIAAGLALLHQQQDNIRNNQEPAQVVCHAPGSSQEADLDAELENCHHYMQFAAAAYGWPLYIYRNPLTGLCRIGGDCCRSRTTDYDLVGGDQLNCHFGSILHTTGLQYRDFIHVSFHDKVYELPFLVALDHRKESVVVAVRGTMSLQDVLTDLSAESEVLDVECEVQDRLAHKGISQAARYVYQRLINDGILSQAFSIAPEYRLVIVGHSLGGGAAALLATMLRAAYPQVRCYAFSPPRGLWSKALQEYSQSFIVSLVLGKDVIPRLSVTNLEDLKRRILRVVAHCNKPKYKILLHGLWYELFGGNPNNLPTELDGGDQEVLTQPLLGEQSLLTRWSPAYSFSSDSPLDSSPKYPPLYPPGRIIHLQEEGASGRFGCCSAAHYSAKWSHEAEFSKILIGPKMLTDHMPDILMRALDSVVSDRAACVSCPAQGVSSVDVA
MsrA inh = inhibits bovine methionine sulfoxide reductase A; purified bovine MsrA, absorbance read-out; 0.75% of 360,000 active; inhibition, % at 15.5 µM; in the data active = inhibition above about 4.5%
MIN6 prolif-1 = MIN6 beta-cell proliferation induction; MIN6 cells proliferation, ATPlite luminescence, 48 h; cells starved in 0.2% serum; 100% = growth in 10% serum; proliferation, % at 10 µM; 0.29% of 330,000 active; AID 2380;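 active = compounds whose signal lies at least 3.5 SD above the mean of all wells on their plate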
SKN-1 inh = inhibitors of C. elegans SKN-1; 0.49% of 360,000 active; inhibition, % at 21.8 µM; C. elegans VP596 Pgst-4::GFP/RFP ratio, acrylamide-induced, 24 h;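 active = interference check ratio from 0.5 to 1.5 plus GFP to RFP signal ratio inhibition reaching or exceeding a fixed threshold, cut at about 30% in these data, passing the limit was not always enough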
MsrA act = activators of bovine methionine sulfoxide reductase A. purified bovine MsrA, absorbance read-out. AID 602163. 0.3% of 360,000 active. activation, % at 10.6 µM; in the data active = activation above about 7.5%
MT1-MMP act inh = MT1-MMP (human) activation inhibition | P50281 | HT1080 RFP-PRO-GFP cells, GFP/RFP ratio fluorescence, overnight; percent of plate control window, DMSO zero | GFP/RFP ratio change, % at 20 µM | 0.061% of 360,000 active | AID 651647;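 active = GFP/RFP ratio change of at least 30% with cell ATP level not reduced by more than half and red fluorescence within 50% of control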
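Test system: HT1080 cells expressing an RFP-PRO-GFP fluorescent reporter construct / Compound dosing: single-point 20 µM compound, 1% DMSO / Schedule: cells overnight before dosing, compound overnight, 37 °C, 5% CO2 / Evaluation: GFP/RFP fluorescence ratio / Control set: DMSO and RFP-L50D-GFP cell wells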
MIN6 prolif-2 = MIN6 beta-cell replication induction, confirmed | shares compounds with MIN6 prolif-1 | MIN6 beta-cell proliferation, ATPlite luminescence, 48 h; cells kept in 0.2% serum; scaled between 0.2% and 10% serum | proliferation increase, % at 50 µM | 920 tested, under 10 active;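 active = proliferation increase above 40% at any of the four tested concentrations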
DAGLB confirm = DAGLB (human) inhibition, confirmation screen; HEK293T DAGLB membrane lysate, EnzChek fluorogenic substrate; 73% of 190 active; inhibition, % at 5.17 µM; shares compounds with DAGLB inhibitor; AID 504445;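 active = mean inhibition over triplicate wells above a set limit taken from the primary lipase screen, cut at about 34% in these data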
MT1-MMP act val = MT1-MMP (human) activation inhibition, single-concentration validation. inhibition, % at 20 µM. shares compounds with MT1-MMP act inh. AID 652235. HT1080 RFP-PRO-GFP cells, GFP and RFP fluorescence ratio, overnight. 10% of 200 active;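 active = inhibition of at least 50% in the primary cell screen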
Large screens that a line does not name were inactive (follow-up assays come after a bar, where shown).

COc1cc2c(c(OC)c1O)-c1ccc(OC)c(=O)cc1C(NC(=O)C(F)(F)F)CC2 (stereo not drawn)	none (no result: MIN6 prolif-1)
Fc1cccc(F)c1-c1nc(-c2ccc(Cl)cc2)no1	SKN-1 inh 57
COC(=O)C1=C(c2ccc(OC(F)(F)F)cc2)C[C@@H]2CC[C@H]1N2C(=O)NCCc1ccccc1	MT1-MMP act inh 31 | MT1-MMP act val inactive
C=CCN1C(=O)/C(=C/c2cccs2)C(=O)NC1=S	MT1-MMP act inh 35 (no result: MIN6 prolif-1) | MT1-MMP act val inactive
C[C@H](CO)N1C[C@H](C)[C@H](CN(C)C(=O)Oc2cccc3ccccc23)OCc2cnnn2CCCC1=O	none (no result: MIN6 prolif-1)
NP(=O)(OCCCCc1ccccc1)Oc1ccccc1Cl (stereo not drawn)	DAGLB inhibitor 39 | DAGLB confirm 40
COCCO[C@H]1CCC2C3CC=C4C[C@@H](O)CC[C@]4(C)C3CC[C@@]21C (stereo partly drawn)	none
C[C@]12CC[C@H](O)CC1=CCC1C2CC[C@]2(C)C(=O)[C@H](Br)CC12 (stereo partly drawn)	none
O=[N+]([O-])c1ccc(NC2CCCC2)c2ccncc12	none (no result: MsrA inh)
C=CCn1c(O)c(C(CC)=NCc2ccco2)c(=O)[nH]c1=O	MIN6 prolif-1 6.2 | MIN6 prolif-2 inactive
COC(=O)C(Cc1ccc(N(CCCl)CCCl)cc1)N=Cc1ccccc1O (stereo not drawn)	none
COc1cc2c(cc1OC)-c1c3c(cc4c1[C@@H](C2)N(C)CC4)OCO3	MT1-MMP act inh 33 | MT1-MMP act val inactive
C[C@](N)(CCP(=O)(O)O)C(=O)O	SKN-1 inh 49
COC(=O)C1=C(c2ccc(C(C)=O)cc2)C[C@@H]2CC[C@H]1N2C(=O)NCc1ccc(C(F)(F)F)cc1	none (no result: MsrA inh)
CC[C@H]1CN2CCC1C[C@H]2[C@H](O)c1ccnc2ccc(OC)cc12 (stereo partly drawn)	none
ClCCN(CCCl)c1ccc(C=Cc2ccncn2)cc1	SKN-1 inh 54 (no result: DAGLB inhibitor, MIN6 prolif-1)
COC(=O)C1=C(c2ccc(-c3ccccc3)c(F)c2)C[C@@H]2CC[C@H]1N2C(=O)NC1CCCCC1	none
CCOc1ccc2nc(N=Nc3c(O)[nH]c(=S)[nH]c3=O)sc2c1	MT1-MMP act inh 59 | MT1-MMP act val inactive
CCOP(=O)(OCC)OCC	none
O=[N+]([O-])c1ccc(N2CCCC2)c2ccncc12	SKN-1 inh 35
CC(=O)c1ccc(OC(NC(=O)c2ccco2)C(Cl)(Cl)Cl)cc1 (stereo not drawn)	MIN6 prolif-1 7.2 | MIN6 prolif-2 inactive
O=C(O)c1cccc2c1NC(C(=O)O)C1CC(Sc3ccccc3[N+](=O)[O-])C(Cl)C21 (stereo not drawn)	DAGLB inhibitor 39, MT1-MMP act inh 38 (no result: MIN6 prolif-1) | DAGLB confirm inactive | MT1-MMP act val inactive
CC(=O)c1ccc2c(c1)C1C(Cl)C(Sc3ccccc3[N+](=O)[O-])CC1C(C(=O)O)N2 (stereo not drawn)	DAGLB inhibitor 36, MT1-MMP act inh 45 (no result: MIN6 prolif-1) | DAGLB confirm inactive
C=C(COC(C)=O)CC1CC(O)[C@]2(C)OC3CC4OC5C[C@]6(C)O[C@]7(C)CCC8OC9C[C@]%10(C)OC%11C(C)=CC(=O)OC%11CC%10OC9C[C@@H](C)C8OC7CC6O[C@]5(C)C/C=C\C4OC3CC2O1 (stereo partly drawn)	MsrA act 9.7 (no result: MsrA inh)
c1ccc2c(c1)[IH]c1ccccc1-2	MsrA inh 85 (no result: MIN6 prolif-1)
NS(=O)(=O)c1ccc(N=Cc2c(O)n(-c3ccccc3)c(=O)[nH]c2=O)cc1	MIN6 prolif-1 8.2 (no result: DAGLB inhibitor) | MIN6 prolif-2 inactive
ClCCN(CCCl)c1ccc(C2=NCCc3ccccc32)cc1	none (no result: MIN6 prolif-1)
COc1cc2c(cc1OC)C13CCN4CC5CCOC6CC(=O)N2C1C6C5CC43 (stereo not drawn)	none (no result: MIN6 prolif-1)
O=c1[nH]c(=S)n(-c2ccccc2)c(O)c1/C=N/N1CCCCC1c1cccnc1 (stereo not drawn)	SKN-1 inh 41
CC/C(=N\NC(=O)c1ccccc1)c1c(O)n(C2CCCCC2)c(=O)[nH]c1=O	MIN6 prolif-1 12 | MIN6 prolif-2 inactive
O=C1NC(=O)N(Cc2ccc(F)cc2)C(=O)/C1=C\c1ccc(N2CCCC2)cc1	SKN-1 inh 39
C[C@H](Cc1ccc(OCC(=O)O)cc1)NC[C@H](O)c1cccc(Cl)c1	none (no result: DAGLB inhibitor, MIN6 prolif-1, SKN-1 inh, MsrA act, MT1-MMP act inh)
COc1ccc(-c2cc(=O)c3c(OC)c(OC)c(OC)cc3o2)cc1	MIN6 prolif-1 9.3 | MIN6 prolif-2 inactive
COC(=O)C1=C(c2ccc(OC(F)(F)F)cc2)C[C@@H]2CC[C@H]1N2C(=O)NCc1cc(C)oc1C(F)(F)F	none
O=C(NN=Cc1ccc(N(CCCl)CCCl)cc1Cl)c1cccnc1	none (no result: MIN6 prolif-1)
COc1ccccc1CCNCc1cccc(C(F)(F)F)c1	none
O=[N+]([O-])c1ccc(NCCCN2CCOCC2)nc1	MsrA inh 4.6
COP(=O)(OC)OC=C(Cl)Cl	none (no result: DAGLB inhibitor, MIN6 prolif-1, SKN-1 inh, MsrA act, MT1-MMP act inh)
COC(=O)C1=C(c2c(C)noc2C)C[C@@H]2CC[C@H]1N2C(=O)NC1Cc2ccccc2C1	none
COc1ccc(CC(=O)N2CCN(C)CC2)cc1OC	none
CN1CCN(c2nc3ccccc3o2)CC1	MIN6 prolif-1 7.3 | MIN6 prolif-2 inactive
CC[n+]1c(/C=C/C=C/c2ccc(N(C)C)cc2)sc2ccccc21	none
CC12CCC3C(CCC4CC(=O)OCC43C)C1CCC2O (stereo not drawn)	none (no result: MIN6 prolif-1)
Cc1cc(C)c2c(ccc3cccc[n+]32)c1	none (no result: DAGLB inhibitor)
O=S(=O)(c1ccccc1)C1CN1c1c(F)c(F)c(F)c(F)c1F (stereo not drawn)	none (no result: DAGLB inhibitor, MIN6 prolif-1)
Cc1ccnc(NC(=O)CCCc2ccc(N(CCCl)CCCl)cc2)n1	none (no result: MIN6 prolif-1)
COCCCNP1(=O)OCC(C)([N+](=O)[O-])CO1 (stereo not drawn)	none (no result: MIN6 prolif-1)
CCS(=O)(=O)NCc1nnc2n1-c1ccc(Br)cc1C(c1ccccc1Cl)=NC2	none
CC(C)OC(=O)c1c(N)n(CC2CCCO2)c2nc3ccccc3nc12 (stereo not drawn)	MT1-MMP act inh 37 | MT1-MMP act val inactive
CCC1CN1P(=O)(Oc1ccc(Cl)cc1)N1CC1CC (stereo not drawn)	none (no result: MIN6 prolif-1)
COc1cccc(-n2c(/C=C/c3ccccn3)nc3ccccc3c2=O)c1	MIN6 prolif-1 8.5 | MIN6 prolif-2 inactive

Screening data (PubChem BioAssay)
